Assay [1] is described as follows: (§1) In vitro binding affinity at Sigma opioid receptor type 1 on guinea pig brain membranes by [3H]pentazocine displacement. The arrangement: species or system Membrane.
Assay [2] addresses D(2) dopamine receptor (Rattus norvegicus, UniProt P61169). The assay can be described thus: In vitro binding affinity at Dopamine receptor D2 of rat striatal membranes by [3H]-raclopride displacement.
Assay [3] in a line: as §1. The arrangement: species or system Membrane. The method, boiled down: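 IC50 from displacement curves at 10 concentrations of each compound, each run in duplicate. Values are means of 1–3 separate experiments, with variation between experiments below 15%.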
The source holds these as a separate data set.

Each structure is given as a SMILES string. Some results are limits rather than exact numbers.

Chain of D(2) dopamine receptor (P61169 whole entry): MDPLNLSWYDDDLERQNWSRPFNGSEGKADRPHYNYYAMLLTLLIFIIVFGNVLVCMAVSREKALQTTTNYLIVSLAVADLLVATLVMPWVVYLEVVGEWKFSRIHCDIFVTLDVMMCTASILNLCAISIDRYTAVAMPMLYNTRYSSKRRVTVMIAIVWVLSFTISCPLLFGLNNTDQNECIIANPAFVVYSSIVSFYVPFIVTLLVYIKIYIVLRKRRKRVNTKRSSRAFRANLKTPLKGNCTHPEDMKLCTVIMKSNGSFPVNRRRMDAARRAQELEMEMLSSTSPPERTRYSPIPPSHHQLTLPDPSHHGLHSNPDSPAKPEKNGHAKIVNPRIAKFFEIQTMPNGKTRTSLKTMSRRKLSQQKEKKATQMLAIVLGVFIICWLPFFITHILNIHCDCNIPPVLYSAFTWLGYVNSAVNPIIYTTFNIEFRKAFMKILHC

Consider `CCCCCCC(Cc1ccc(OC)c(OCCc2ccccc2)c1)NCCC` (stereo unspecified), for which the IC50 in assay [1] was 8.1 nM; in assay [2], over 1000 nM. Taken in the same sequence, the figures for `CCCCC(Cc1ccc(OC)c(OCCc2ccccc2)c1)NCCC` (single isomer, unassigned; (-)) were 0.7 nM and over 1000 nM.

As for `CCCCC(Cc1ccc(OC)c(OCCc2ccccc2)c1)NCCC` (stereo unspecified) [listing 1 of 2 here], in assay [1], the IC50 worked out at 34 nM. Turning to `CCCNC(CCC(C)C)Cc1ccc(OC)c(OCCc2ccccc2)c1` (stereo in doubt; 6i), the IC50 is 1.6 nM in assay [1] and over 1000 nM in assay [2].

For the compound `CCCNC(CC)Cc1ccc(OC)c(OCCc2ccccc2)c1` (stereo unspecified), the IC50 is 1.8 nM in assay [1] and over 1000 nM in assay [2]. With `CCCN(CCC)C(CC)Cc1ccc(OC)c(OCCc2ccccc2)c1` (stereo unspecified), in assay [2], the IC50 was over 1000 nM. On the same count and under the same terms, the figure for `CCCNCCc1ccc(OC)c(OCCc2ccccc2)c1` is over 1000 nM. With `CCCC(Cc1ccc(OC)c(OCCc2ccccc2)c1)N(CCC)CCC` (stereo unspecified), the IC50 in assay [1] is 8.2 nM; in assay [2], over 1000 nM. `CCCN(CCC)CCc1ccc(OC)c(OCCc2ccccc2)c1`: the IC50 in assay [3] is 1.5 nM; in assay [2], over 1000 nM. `CCCNC(CCC(C)C)Cc1ccc(OC)c(OCCc2ccccc2)c1` (single isomer, unassigned; (-)): the IC50 in assay [1] is 0.5 nM; in assay [2], over 1000 nM. Compound `COc1ccc(CCN2CCCC2)cc1OCCc1ccccc1` displayed an IC50 in assay [2] of over 1000 nM. The compound `COc1ccc(CCN)cc1OCCc1ccccc1` displayed an IC50 in assay [2] of over 1000 nM. Turning to `CCCCC(Cc1ccc(OC)c(OCCc2ccccc2)c1)NCCC` (stereo unspecified) [listing 2 of 2 here], the IC50 in assay [1] is 1.9 nM; in assay [2], over 1000 nM. On the same counts, the results for `CCCCCC(Cc1ccc(OC)c(OCCc2ccccc2)c1)NCCC` (stereo unspecified) are 2.2 nM and over 1000 nM. On the same counts, the results for `CCCNC(CCC)Cc1ccc(OC)c(OCCc2ccccc2)c1` (stereo unspecified) are 4.1 nM and over 1000 nM.

Take `CCCNC(CCC(C)C)Cc1ccc(OC)c(OCCc2ccccc2)c1` (stereo in doubt; 6i(+)): the IC50 in assay [1] was determined as 22 nM. That is a double-digit nanomolar value.

As a reminder, the IC50 is the point on the concentration scale where inhibition reaches its midpoint. Low values mean greater potency in that assay, high ones weaker potency in that assay.

Source of the values: ChEMBL document CHEMBL1132405, “Synthesis and SAR of 1-alkyl-2-phenylethylamine derivatives designed from N,N-dipropyl-4-methoxy-3-(2-phenylethoxy)phenylethylamine to discover sigma(1) ligands” (J Med Chem, 1999).
